Bioassay records from PubChem BioAssay.
PHOSPHO1 inh: inhibitors of human PHOSPHO1 phosphatase; actives 1.1% (n = 290,000); Q8TCT1; recombinant PHOSPHO1, absorbance phosphatase assay; inhibition, % at 13.3 µM; AID 1565; in the data active means inhibition above about 60%
Target sequence (Q8TCT1 whole entry, looked up): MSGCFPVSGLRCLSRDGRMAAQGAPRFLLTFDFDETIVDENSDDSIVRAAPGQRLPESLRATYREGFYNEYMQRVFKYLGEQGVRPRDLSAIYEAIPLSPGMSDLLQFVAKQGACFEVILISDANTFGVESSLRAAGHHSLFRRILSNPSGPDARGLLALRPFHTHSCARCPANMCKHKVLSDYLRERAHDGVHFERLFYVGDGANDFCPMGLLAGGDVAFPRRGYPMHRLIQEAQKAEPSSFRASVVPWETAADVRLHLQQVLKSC
IDE cell inh: cellular human IDE inhibition. P14735. HEK cells, FAbetaB cleavage, fluorescence polarization. inhibition, % at 5.59 µM. actives 0.41% (n = 320,000);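 active means percent inhibition above the average of all tested compounds plus 3 SD, set per screening campaign, cut at about 16% in these data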;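 further: IDE supplied by intact live HEK cells; FP after avidin binding of uncleaved biotin substrate so inhibition keeps polarization high; 0% = DMSO wells and 100% = 60 µM reference IDE inhibitor Ii1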
proCasp3 act: procaspase-3 (human) activation | recombinant procaspase-3 D3A, Ac-DEVD-pNA absorbance 405 nm | AID 463141 | activation, % at 8.5 µM | actives 0.11% (n = 330,000);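 active means activation above the mean of all tested compounds plus 3 SD, cut at about 21% in these data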;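 further: 0% = DMSO alone and 100% = DMSO wells spiked with extra 5 µM PC-3 D3A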
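assay system = Procaspase-3 D3A mutant | signal = absorbance at 405 nm, 0 and 120 min | times = 1 h preincubation plus 2 h reaction at 25 °C | repeats = single replicate | read-out = % activation between DMSO and enzyme-spiked controls | medium = Zinc-free HEPES saline buffer with Triton X-100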
procasp7 counter: activates human procaspase-7, counter-screen for procaspase-3 activators; P55210; recombinant procaspase-7, Ac-DEVD-pNA absorbance 405 nm; D23A/D198A/D206A triple mutant, cannot self-cleave; scale: DMSO 0, 5 µM enzyme 100; activation, % at 8.5 µM; actives 0.093% (n = 330,000); AID 463210;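 active means percent activation above the screen-wide mean plus 3 SD, cut at about 25% in these data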
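buffer or medium = Zinc-free HEPES/NaCl buffer, pH 7.4 | material = Procaspase-7 triple mutant (PC-7 D3A) | input = 2 µM procaspase-7 mutant as dispensed | signal = Epi-absorbance of released pNA at 405 nm, two timepoints | timing = 1 h preincubation, 2 h reaction | replicates = singlicate compound testing | evaluation = % activation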
UBC13 polyUb: blocks human UBC13 polyubiquitin chain formation | inhibition, % at 20 µM | P61088 | TR-FRET | actives 0.47% (n = 330,000); in the data active means inhibition above about 45%, passing the limit was not always enough; inconclusive means no clear call, values can overlap the other calls
Target sequence (P61088 whole entry, looked up): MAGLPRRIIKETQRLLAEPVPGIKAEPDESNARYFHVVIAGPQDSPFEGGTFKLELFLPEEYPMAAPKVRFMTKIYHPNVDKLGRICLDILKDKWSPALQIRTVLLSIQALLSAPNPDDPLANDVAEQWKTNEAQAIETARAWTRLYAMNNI
IDE act: boosts human insulin-degrading enzyme activity in HEK cells | P14735 | FAbeta-B cleavage, fluorescence polarization; 0% vehicle, 100% cell-free pure enzyme wells | activation, % at 5.96 µM | actives 0.073% (n = 340,000) | AID 493087;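 active means activation above the mean of all tested compounds plus 3 SD, set per screening campaign, cut at about 17% in these data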
PC3 dual counter: counter-screen: procaspase-3 (human) activation | shares compounds with procasp7 counter | recombinant PC-3 D3A, Ac-DEVD-pNA absorbance 405 nm; aspartates 9, 28, 175 changed to alanine; 100% = enzyme control | activation, % at 8.5 µM | 290 tested, under 10 active | AID 493114;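 active means mean percent activation across triplicates above a set limit taken from the earlier primary procaspase-3 screen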;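 further: 0% = DMSO wells and 100% = DMSO wells with 5 µM added PC-3 D3A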
PC7 dual conf: activates human procaspase-7, confirming dual procaspase activators; shares compounds with procasp7 counter; recombinant procaspase-7, Ac-DEVD-pNA absorbance 405 nm; D23A/D198A/D206A mutant that cannot self-cleave; activation, % at 8.5 µM; 290 tested, under 10 active; AID 493115;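 active means mean activation above a set limit carried over from the earlier primary screen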;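 further: 0% = DMSO only and 100% = DMSO with added 5 µM PC-7 enzyme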
* = called active by the depositor; u = inconclusive; x = no result shown. Rows were chosen to be rich in hits. Some 1.9% of all compounds tested hit in one or more screens of this group.

SMILES	PHOSPHO1 inh	IDE cell inh	proCasp3 act	procasp7 counter	UBC13 polyUb	IDE act	PC3 dual counter	PC7 dual conf
Cc1ccc(C(=O)OC(C)C(=O)N(C)C2CCCCC2)cc1S(=O)(=O)N1CCCCC1 (stereo unspecified)	x	-0.9	-2.6	8.7	5.5	0.7	x	x
Cc1cccc(C)c1NC(=O)CNC(=O)c1ccc(NS(=O)(=O)c2ccc3[nH]c(=O)[nH]c3c2)cc1	x	1.7	-6.7	-4.0	1.9	0.1	x	x
CCCCN1C(=O)C(O)(CC(=O)c2c(C)coc2C)c2ccccc21 (stereo unspecified)	12.0	-0.7	-4.5	-5.7	-6.6	5.8	x	x
CCOC(=O)CSc1nc(N)c(C#N)c(-c2ccc(OCC)cc2)c1C#N	21.5	-3.2	-1.8	5.4	17.9	4.1	x	x
COc1ccc(CC(=O)N[C@@H]2c3cc(OC)c(OC)cc3C[C@H]2O)cc1	x	x	-6.1	5.1	x	3.0	x	x
COc1ccc2oc(C(=O)NCCN3CCOCC3)c(C)c2c1OC	14.7	-3.7	-0.3	6.6	4.3	-1.5	x	x
COc1ccccc1[C@H]1C(c2ccccc2)=NN(c2ccccc2)[C@@H]1CO	x	x	24.5*	50.1*	x	3.9	-28.4	-36.0
CC1CCCN(S(=O)(=O)c2ccc(C(=O)NC(C)c3ccccc3)cc2)C1 (stereo unspecified)	x	x	x	x	-3.7	4.7	x	x
CCCS(=O)(=O)c1c(S(=O)(=O)CCC)c2cc(-c3ccncc3)ccn2c1C(=O)OC	9.5	2.7	28.9*	34.1*	25.3	3.1	-29.4	-35.2
CCOc1ccc(/C=C2/SC(=S)N(C(C(=O)O)c3ccccc3)C2=O)cc1OCC (stereo unspecified)	3.3	x	x	x	x	3.6	x	x
COc1ccc2nc3cc(Cl)ccc3c(Nc3cc(C(C)C)c(O)cc3C)c2c1	32.7	-2.0	-18.1	25.7*	-5.9	-1.6	-18.4	-23.3
C[C@@H]1C(c2cccc(Cl)c2)=NN(c2ccc(Br)cc2)[C@H]1C(=O)N1CCOC1=O	x	x	21.9*	28.7*	x	1.8	-30.1	-36.0
Cc1nn(C(C)C(=O)NCCCN2CCCC2)c(=O)c2nn(-c3ccccc3)c(C)c12 (stereo unspecified)	6.7	5.8	0.7	-9.9	5.2	-2.9	x	x
COc1ccc(C(=O)N/N=C/c2ccc3cccc(OCc4ccccc4)c3n2)cc1	20.6	6.3	4.2	30.1*	4.2	2.9	7.6	6.7
Cc1cccc(C2=NN(c3ccc(Br)cc3)[C@@H](C(=O)N3CCOC3=O)[C@@H]2c2ccccc2)c1	x	x	20.2	32.1*	x	2.8	-29.8	-33.4
N#Cc1cc2cc3c(cc2nc1N1CCCCC1)OCCO3	31.9	0.2	19.1	37.9*	9.2	3.2	-27.7	-35.8
O=C(NCCN1CCCC1)C1CCC(=O)N(CCCN2CCOCC2)C1 (stereo unspecified)	19.8	0.8	0.1	44.8*	-3.6	2.8	0.8	0.5
Cc1ccc(NC(=O)c2c([N+](=O)[O-])c(C(C)(C)C)nn2C)cc1	19.2	-3.3	6.6	2.2	15.6	5.2	x	x
COc1ccc(-c2cc3nc(-c4ccccc4)cc(N4CCC5(CC4)OCCO5)n3n2)cc1	-28.4	-1.1	23.2*	35.6*	u	0.9	-28.5	-36.0
Cc1cc(C)c(S(=O)(=O)c2ccc(Cl)cc2)c(=O)[nH]1	14.1	3.2	-1.5	9.0	-7.9	0.8	x	x
CCC(C)Sc1cc(-c2nc3ccc(C)cn3c2NCc2ccccc2)ccc1OC (stereo unspecified)	x	-4.2	22.0*	28.4*	x	14.0	-27.4	-29.8
C[C@@H]1C(c2cccc(Cl)c2)=NN(c2ccccc2)[C@H]1C(=O)N1CCOC1=O	x	x	6.9	30.3*	x	3.9	-30.1	-36.5
Cc1noc(C)c1NC(=O)N(C)C[C@H]1Oc2ccc(NC(=O)NC3CCCCC3)cc2C(=O)N([C@H](C)CO)C[C@@H]1C	x	8.4	7.5	14.9	6.9	0.4	x	x
CCC1CCCCN1S(=O)(=O)c1ccc(S(=O)(=O)N2CCN(S(=O)(=O)CC)CC2)cc1 (stereo unspecified)	-25.0	5.6	-3.2	10.2	2.0	17.7*	x	x
